Assay results taken from ChEMBL document CHEMBL5724801, “EUbOPEN Chemogenomics Library - Multiplex” (2024).
Values joined by “and” are separate entries in the source; they are usually repeats but may differ in a detail not shown here. Equal values may be shown once.

Test system: U2OS
Assay: Multiplex assay against U2OS
Assay type: toxicity, cell-based
Conditions: human
How it was run: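 Tubulin, mitochondrial-mass and membrane-permeability phenotypes are per cents of healthy-nucleus cells. Cells were gated by CellPathfinder machine learning into Hoechst high-intensity objects or normal cells, normal cells into healthy, pyknosed or fragmented nuclei, and pyknosed cells into mitotic or apoptotic. Before that, live cells stained at seeding with Hoechst33342, BioTracker Green Microtubule Cytoskeleton Dye, MitoTracker Red and Annexin V Alexa Fluor 680 were imaged on a CQ1 microscope at 37°C and 5% CO2 after compound addition.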

[1] = 12 h, 1 µM, compound concentration 1 uM
[2] = 12 h, 10 µM, compound concentration 10 uM
[3] = 24 h, 1 µM, compound concentration 1 uM
[4] = 24 h, 10 µM, compound concentration 10 uM
[5] = 48 h, 1 µM, compound concentration 1 uM
[6] = 48 h, 10 µM, compound concentration 10 uM

CC(=O)Nc1cccc2c1c(Sc1ccc(Cl)cc1)c(C)n2CC(=O)O [AZD1981]
Population Apoptotic (%) [1]: 68% and 83%
Population Fragmented Nuclei (%) [1]: 24% and 16%
Population Healthy Nuclei (%) [1]: 68% and 76%
Population Hoechst High Intensity Objects (%) [1]: 3% and 1%
Population Membrane Permeable-Phenotype (%) [1]: 3% and 6%
Population Mitochondria Different-Phenotype (%) [1]: 0% and 1%
Population Mitotic Cells (%) [1]: 31% and 16%
Population Normal (%) [1]: 96% and 98%
Population Pyknosed Nuclei (%) [1]: 6% and 7%
Population Tubulin-Different-Phenotype (%) [1]: 2% and 3%
Population Apoptotic (%) [2]: 83% and 80%
Population Fragmented Nuclei (%) [2]: 25% and 19%
Population Healthy Nuclei (%) [2]: 66% and 76%
Population Hoechst High Intensity Objects (%) [2]: 2% and 3%
Population Membrane Permeable-Phenotype (%) [2]: 8% and 10%
Population Mitochondria Different-Phenotype (%) [2]: 0% and 3%
Population Mitotic Cells (%) [2]: 16% and 20%
Population Normal (%) [2]: 97% and 96%
Population Pyknosed Nuclei (%) [2]: 7% and 4%
Population Tubulin-Different-Phenotype (%) [2]: 1% and 5%
Total Cell Count [2]: 231 and 122
Population Apoptotic (%) [3]: 91% and 50%
Population Fragmented Nuclei (%) [3]: 25% and 16%
Population Healthy Nuclei (%) [3]: 66% and 82%
Population Hoechst High Intensity Objects (%) [3]: 2% and 0%
Population Membrane Permeable-Phenotype (%) [3]: 5% and 4%
Population Mitochondria Different-Phenotype (%) [3]: 1% and 3%
Population Normal (%) [3]: 97% and 100%
Population Pyknosed Nuclei (%) [3]: 8% and 1%
Population Tubulin-Different-Phenotype (%) [3]: 3% and 0%
Total Cell Count [3]: 289 and 106
Population Apoptotic (%) [4]: 88% and 100%
Population Fragmented Nuclei (%) [4]: 23% and 14%
Population Healthy Nuclei (%) [4]: 66% and 77%
Population Hoechst High Intensity Objects (%) [4]: 0%
Population Membrane Permeable-Phenotype (%) [4]: 6% and 3%
Population Mitochondria Different-Phenotype (%) [4]: 2% and 4%
Population Mitotic Cells (%) [4]: 11% and 0%
Population Normal (%) [4]: 99%
Population Pyknosed Nuclei (%) [4]: 9% and 8%
Population Tubulin-Different-Phenotype (%) [4]: 2% and 0%
Total Cell Count [4]: 266 and 125
Population Apoptotic (%) [5]: 91% and 81%
Population Fragmented Nuclei (%) [5]: 16% and 9%
Population Healthy Nuclei (%) [5]: 74% and 82%
Population Hoechst High Intensity Objects (%) [5]: 1% and 3%
Population Membrane Permeable-Phenotype (%) [5]: 6%
Population Mitochondria Different-Phenotype (%) [5]: 2% and 0%
Population Mitotic Cells (%) [5]: 8% and 18%
Population Normal (%) [5]: 98% and 96%
Population Pyknosed Nuclei (%) [5]: 9% and 7%
Population Tubulin-Different-Phenotype (%) [5]: 4% and 1%
Total Cell Count [5]: 375 and 144
Population Apoptotic (%) [6]: 100% and 85%
Population Fragmented Nuclei (%) [6]: 18% and 14%
Population Healthy Nuclei (%) [6]: 75% and 73%
Population Hoechst High Intensity Objects (%) [6]: 2% and 1%
Population Membrane Permeable-Phenotype (%) [6]: 7%
Population Mitochondria Different-Phenotype (%) [6]: 2% and 4%
Population Mitotic Cells (%) [6]: 0% and 15%
Population Normal (%) [6]: 97% and 98%
Population Pyknosed Nuclei (%) [6]: 5% and 11%
Population Tubulin-Different-Phenotype (%) [6]: 4%
Total Cell Count [6]: 366 and 171

COc1cc(/C=C(\C#N)C(=O)Nc2nnc(C(F)(F)F)s2)ccc1OCc1ccc(C(F)(F)F)cc1C(F)(F)F
Population Apoptotic (%) [1]: 22.22% and 38.1%
Population Fragmented Nuclei (%) [1]: 1.99% and 4.9%
Population Healthy Nuclei (%) [1]: 89.05% and 80.42%
Population Hoechst High Intensity Objects (%) [1]: 0%
Population Membrane Permeable-Phenotype (%) [1]: 0.84% and 2.61%
Population Mitochondria Different-Phenotype (%) [1]: 0.28% and 6.09%
Population Mitotic Cells (%) [1]: 77.78% and 61.9%
Population Normal (%) [1]: 100%
Population Pyknosed Nuclei (%) [1]: 8.96% and 14.69%
Population Tubulin-Different-Phenotype (%) [1]: 0.56% and 0%
Total Cell Count [1]: 402 and 143
Population Apoptotic (%) [2]: 36.59% and 47.06%
Population Fragmented Nuclei (%) [2]: 1.77% and 5.29%
Population Healthy Nuclei (%) [2]: 87.88% and 85.71%
Population Hoechst High Intensity Objects (%) [2]: 0%
Population Membrane Permeable-Phenotype (%) [2]: 0.57% and 6.17%
Population Mitochondria Different-Phenotype (%) [2]: 0.29% and 3.09%
Population Mitotic Cells (%) [2]: 63.41% and 52.94%
Population Normal (%) [2]: 100%
Population Pyknosed Nuclei (%) [2]: 10.35% and 8.99%
Population Tubulin-Different-Phenotype (%) [2]: 1.72% and 0%
Total Cell Count [2]: 396 and 189
Population Apoptotic (%) [3]: 43.86% and 43.48%
Population Fragmented Nuclei (%) [3]: 1.6% and 6.28%
Population Healthy Nuclei (%) [3]: 88.24% and 81.68%
Population Hoechst High Intensity Objects (%) [3]: 0%
Population Membrane Permeable-Phenotype (%) [3]: 0.81% and 3.85%
Population Mitochondria Different-Phenotype (%) [3]: 0% and 5.13%
Population Mitotic Cells (%) [3]: 56.14% and 56.52%
Population Normal (%) [3]: 100%
Population Pyknosed Nuclei (%) [3]: 10.16% and 12.04%
Population Tubulin-Different-Phenotype (%) [3]: 0.81% and 0.64%
Total Cell Count [3]: 561 and 191
Population Apoptotic (%) [4]: 52.08% and 57.69%
Population Fragmented Nuclei (%) [4]: 0.74% and 3.08%
Population Healthy Nuclei (%) [4]: 90.41% and 85.46%
Population Hoechst High Intensity Objects (%) [4]: 0%
Population Membrane Permeable-Phenotype (%) [4]: 1.43% and 7.22%
Population Mitochondria Different-Phenotype (%) [4]: 0% and 1.03%
Population Mitotic Cells (%) [4]: 47.92% and 42.31%
Population Normal (%) [4]: 100%
Population Pyknosed Nuclei (%) [4]: 8.86% and 11.45%
Population Tubulin-Different-Phenotype (%) [4]: 1.43% and 0.52%
Total Cell Count [4]: 542 and 227
Population Apoptotic (%) [5]: 46.05% and 40.48%
Population Fragmented Nuclei (%) [5]: 3.37% and 3.16%
Population Healthy Nuclei (%) [5]: 89.31% and 83.54%
Population Hoechst High Intensity Objects (%) [5]: 0%
Population Membrane Permeable-Phenotype (%) [5]: 1.29% and 1.14%
Population Mitochondria Different-Phenotype (%) [5]: 0.11% and 2.65%
Population Mitotic Cells (%) [5]: 53.95% and 59.52%
Population Normal (%) [5]: 100%
Population Pyknosed Nuclei (%) [5]: 7.32% and 13.29%
Population Tubulin-Different-Phenotype (%) [5]: 0.32% and 0%
Population Apoptotic (%) [6]: 40% and 47.5%
Population Fragmented Nuclei (%) [6]: 2.52% and 1.99%
Population Healthy Nuclei (%) [6]: 89.1% and 88.09%
Population Hoechst High Intensity Objects (%) [6]: 0%
Population Membrane Permeable-Phenotype (%) [6]: 0.47% and 3.66%
Population Mitochondria Different-Phenotype (%) [6]: 0% and 0.85%
Population Mitotic Cells (%) [6]: 60% and 52.5%
Population Normal (%) [6]: 100%
Population Pyknosed Nuclei (%) [6]: 8.39% and 9.93%
Population Tubulin-Different-Phenotype (%) [6]: 0.82% and 1.13%
Total Cell Count [6]: 954 and 403
